According to ChEMBL document CHEMBL1158563, “Identification of benzimidazole-based inhibitors of the mitogen activated kinase-5 signaling pathway” (2010):

Columns and labels:
[1] = target: T1, Dual specificity mitogen-activated protein kinase kinase 5 (Homo sapiens) (UniProt Q13163); test: Inhibition of EGF-induced MEK5-mediated ERK5 phosphorylation in human HEK293 cells at 10 uM treated after 30 mins EGF challenge measured after 30 mins by Western blot analysis relative to control; type: cell-based; set-up: scale not given: the % may be the effect or the level left
T1 sequence (whole entry): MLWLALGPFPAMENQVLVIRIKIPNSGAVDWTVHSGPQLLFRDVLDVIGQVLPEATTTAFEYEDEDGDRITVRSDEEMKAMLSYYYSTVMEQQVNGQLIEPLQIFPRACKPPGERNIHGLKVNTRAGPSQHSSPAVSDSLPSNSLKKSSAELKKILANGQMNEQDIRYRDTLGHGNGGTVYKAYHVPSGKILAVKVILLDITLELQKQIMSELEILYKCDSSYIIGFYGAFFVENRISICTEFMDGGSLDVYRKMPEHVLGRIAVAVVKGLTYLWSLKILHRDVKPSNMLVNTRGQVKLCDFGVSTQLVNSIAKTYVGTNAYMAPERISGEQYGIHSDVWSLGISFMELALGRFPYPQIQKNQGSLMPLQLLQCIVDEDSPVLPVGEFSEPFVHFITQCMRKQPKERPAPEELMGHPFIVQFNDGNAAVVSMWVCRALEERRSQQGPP
How it was run: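 HEK293 cells were grown in medium with 10% heat-inactivated FBS and 0.5% penicillin/streptomycin at 37 °C, 5% CO2. They were stimulated with 50 ng/mL EGF, then given 10 µM compound (final) 30 min later, and lysed 30 min after that in 1% Triton buffer. 60 µg protein was run on 10% SDS gels and blotted for pERK1/2 (1:1000) or pERK5 (1:500).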

MDA-MB-231 = test: Cytotoxicity against human MDA-MB-231 cells at 10 uM assessed as cell growth relative to control; type: functional; conditions: read-out: Activity
DU-145 = test: Cytotoxicity against human DU145 cells at 10 uM assessed as cell growth relative to control; type: functional; conditions: read-out: Activity
MCF7 = test: Cytotoxicity against human MCF7 cells at 10 uM assessed as cell growth relative to control; type: functional; conditions: read-out: Activity
HCT-116 = test: Cytotoxicity against human HCT116 cells at 10 uM assessed as cell growth relative to control; type: functional; conditions: read-out: Activity
SR = test: Cytotoxicity against human SR cells at 10 uM assessed as cell growth relative to control; type: functional; conditions: read-out: Activity
K562 = test: Cytotoxicity against human K562 cells at 10 uM assessed as cell growth relative to control; type: functional; conditions: read-out: Activity
U-251 = test: Cytotoxicity against human U251 cells at 10 uM assessed as cell growth relative to control; type: functional; conditions: read-out: Activity
UACC-62 = test: Cytotoxicity against human UACC62 cells at 10 uM assessed as cell growth relative to control; type: functional; conditions: read-out: Activity
OVCAR-8 = test: Cytotoxicity against human OVCAR8 cells at 10 uM assessed as cell growth relative to control; type: functional; conditions: read-out: Activity
[2] = Cytotoxicity against human Hs 578T cells at 10 uM assessed as cell growth relative to control; type: functional; conditions: read-out: Activity
A549 = test: Cytotoxicity against human A549 cells at 10 uM assessed as cell growth relative to control; type: functional; conditions: read-out: Activity
LOX IMVI = test: Cytotoxicity against human LOXIMVI cells at 10 uM assessed as cell growth relative to control; type: functional; conditions: read-out: Activity
SN12C = test: Cytotoxicity against human SN12C cells at 10 uM assessed as cell growth relative to control; type: functional; conditions: read-out: Activity
IGROV-1 = test: Cytotoxicity against human IGROV1 cells at 10 uM assessed as cell growth relative to control; type: functional; conditions: read-out: Activity
BT-549 = test: Cytotoxicity against human BT549 cells at 10 uM assessed as cell growth relative to control; type: functional; conditions: read-out: Activity
NCI-H522 = test: Cytotoxicity against human NCI-H522 cells at 10 uM assessed as cell growth relative to control; type: functional; conditions: read-out: Activity
SK-OV-3 = test: Cytotoxicity against human SKOV3 cells at 10 uM assessed as cell growth relative to control; type: functional; conditions: read-out: Activity
786-0 = test: Cytotoxicity against human 786-0 cells at 10 uM assessed as cell growth relative to control; type: functional; conditions: read-out: Activity
OVCAR-3 = test: Cytotoxicity against human OVCAR-3 cells at 10 uM assessed as cell growth relative to control; type: functional; conditions: read-out: Activity
UO-31 = test: Cytotoxicity against human UO31 cells at 10 uM assessed as cell growth relative to control; type: functional; conditions: read-out: Activity
MOLT-4 = test: Cytotoxicity against human MOLT4 cells at 10 uM assessed as cell growth relative to control; type: functional; conditions: read-out: Activity
MDA-MB-435 = test: Cytotoxicity against human MDA-MB-435 cells at 10 uM assessed as cell growth relative to control; type: functional; conditions: read-out: Activity
NCI/ADR-RES = test: Cytotoxicity against human NCI/ADR-RES cells at 10 uM assessed as cell growth relative to control; type: functional; conditions: read-out: Activity
HT-29 = test: Cytotoxicity against human HT-29 cells at 10 uM assessed as cell growth relative to control; type: functional; conditions: read-out: Activity
COLO 205 = test: Cytotoxicity against human COLO205 cells at 10 uM assessed as cell growth relative to control; type: functional; conditions: read-out: Activity
CAKI-1 = test: Cytotoxicity against human Caki1 cells at 10 uM assessed as cell growth relative to control; type: functional; conditions: read-out: Activity
UACC-257 = test: Cytotoxicity against human UACC257 cells at 10 uM assessed as cell growth relative to control; type: functional; conditions: read-out: Activity
T47D = test: Cytotoxicity against human T47D cells at 10 uM assessed as cell growth relative to control; type: functional; conditions: read-out: Activity
NCI-H322M = test: Cytotoxicity against human NCI-H322M cells at 10 uM assessed as cell growth relative to control; type: functional; conditions: read-out: Activity
Malme-3M = test: Cytotoxicity against human MALME-3M cells at 10 uM assessed as cell growth relative to control; type: functional; conditions: read-out: Activity
[3] = Cytotoxicity against human […] cells at 10 uM assessed as cell growth relative to control; type: functional; conditions: read-out: Activity
SK-MEL-5 = test: Cytotoxicity against human SK-MEL-5 cells at 10 uM assessed as cell growth relative to control; type: functional; conditions: read-out: Activity
SK-MEL-28 = test: Cytotoxicity against human SK-MEL-28 cells at 10 uM assessed as cell growth relative to control; type: functional; conditions: read-out: Activity
HL-60(TB) = test: Cytotoxicity against human HL-60(TB) cells at 10 uM assessed as cell growth relative to control; type: functional; conditions: read-out: Activity
HOP-62 = test: Cytotoxicity against human HOP62 cells at 10 uM assessed as cell growth relative to control; type: functional; conditions: read-out: Activity
ACHN = test: Cytotoxicity against human ACHN cells at 10 uM assessed as cell growth relative to control; type: functional; conditions: read-out: Activity
SF-268 = test: Cytotoxicity against human SF268 cells at 10 uM assessed as cell growth relative to control; type: functional; conditions: read-out: Activity
SNB-75 = test: Cytotoxicity against human SNB75 cells at 10 uM assessed as cell growth relative to control; type: functional; conditions: read-out: Activity
NCI-H23 = test: Cytotoxicity against human NCI-H23 cells at 10 uM assessed as cell growth relative to control; type: functional; conditions: read-out: Activity
EKVX = test: Cytotoxicity against human EKVX cells at 10 uM assessed as cell growth relative to control; type: functional; conditions: read-out: Activity
SF-539 = test: Cytotoxicity against human SF539 cells at 10 uM assessed as cell growth relative to control; type: functional; conditions: read-out: Activity
OVCAR-4 = test: Cytotoxicity against human OVCAR4 cells at 10 uM assessed as cell growth relative to control; type: functional; conditions: read-out: Activity
SNB-19 = test: Cytotoxicity against human SNB19 cells at 10 uM assessed as cell growth relative to control; type: functional; conditions: read-out: Activity
HOP-92 = test: Cytotoxicity against human HOP92 cells at 10 uM assessed as cell growth relative to control; type: functional; conditions: read-out: Activity
OVCAR-5 = test: Cytotoxicity against human OVCAR5 cells at 10 uM assessed as cell growth relative to control; type: functional; conditions: read-out: Activity
MDA-MB-468 = test: Cytotoxicity against human MDA-MB-468 cells at 10 uM assessed as cell growth relative to control; type: functional; conditions: read-out: Activity
NCI-H460 = test: Cytotoxicity against human NCI-H460 cells at 10 uM assessed as cell growth relative to control; type: functional; conditions: read-out: Activity
KM12 = test: Cytotoxicity against human KM12 cells at 10 uM assessed as cell growth relative to control; type: functional; conditions: read-out: Activity
HCT-15 = test: Cytotoxicity against human HCT15 cells at 10 uM assessed as cell growth relative to control; type: functional; conditions: read-out: Activity
SF-295 = test: Cytotoxicity against human SF295 cells at 10 uM assessed as cell growth relative to control; type: functional; conditions: read-out: Activity
TK-10 = test: Cytotoxicity against human TK10 cells at 10 uM assessed as cell growth relative to control; type: functional; conditions: read-out: Activity
M14 = test: Cytotoxicity against human M14 cells at 10 uM assessed as cell growth relative to control; type: functional; conditions: read-out: Activity
RXF 393 = test: Cytotoxicity against human RXF393 cells at 10 uM assessed as cell growth relative to control; type: functional; conditions: read-out: Activity
NCI-H226 = test: Cytotoxicity against human NCI-H226 cells at 10 uM assessed as cell growth relative to control; type: functional; conditions: read-out: Activity
HCC 2998 = test: Cytotoxicity against human HCC2998 cells at 10 uM assessed as cell growth relative to control; type: functional; conditions: read-out: Activity
SK-MEL-2 = test: Cytotoxicity against human SK-MEL-2 cells at 10 uM assessed as cell growth relative to control; type: functional; conditions: read-out: Activity
A498 = test: Cytotoxicity against human A498 cells at 10 uM assessed as cell growth relative to control; type: functional; conditions: read-out: Activity
CCRF-CEM = test: Cytotoxicity against human CCRF-CEM cells at 10 uM assessed as cell growth relative to control; type: functional; conditions: read-out: Activity
SW-620 = test: Cytotoxicity against human SW620 cells at 10 uM assessed as cell growth relative to control; type: functional; conditions: read-out: Activity

SMILES: CCC(CO)Oc1cc(NCc2ccccc2)c2ncn(C3CCCC3)c2c1 (configuration not stated)
- Activity [1]: 132%

SMILES: c1ccc(CNc2cc(Cc3ccccc3)cc3c2ncn3C2CCCC2)cc1
- Activity [1]: 78%

SMILES: COc1cc(NCc2ccccc2)c2ncn(Cc3ccccc3)c2c1
- Activity [1]: 136%

SMILES: COc1cc(NCc2ccccc2)c2ncn(C(C)C)c2c1
- growth at 10 µM (MDA-MB-231): 111%
- growth at 10 µM (DU-145): 136%
- growth at 10 µM (MCF7): 5.8%
- growth at 10 µM (HCT-116): 103%
- growth at 10 µM (SR): 51.7%
- growth at 10 µM (K562): 64.2%
- growth at 10 µM (U-251): 103%
- growth at 10 µM (UACC-62): 97.3%
- growth at 10 µM (OVCAR-8): 98.7%
- growth at 10 µM [2]: 174%
- growth at 10 µM (A549): 110%
- growth at 10 µM (LOX IMVI): 115%
- growth at 10 µM (SN12C): 104%
- growth at 10 µM (IGROV-1): 92.5%
- growth at 10 µM (BT-549): 55.6%
- growth at 10 µM (NCI-H522): 87%
- growth at 10 µM (SK-OV-3): 110%
- growth at 10 µM (786-0): 96.8%
- growth at 10 µM (OVCAR-3): 103%
- growth at 10 µM (UO-31): 83.2%
- growth at 10 µM (MOLT-4): 78.7%
- growth at 10 µM (MDA-MB-435): 122%
- growth at 10 µM (NCI/ADR-RES): 96.5%
- growth at 10 µM (HT-29): 109%
- growth at 10 µM (COLO 205): 118%
- growth at 10 µM (CAKI-1): 97.2%
- growth at 10 µM (UACC-257): 105%
- growth at 10 µM (T47D): 80.1%
- growth at 10 µM (NCI-H322M): 115%
- growth at 10 µM (Malme-3M): 49.2%
- growth at 10 µM [3]: 71.5%
- growth at 10 µM (SK-MEL-5): 122%
- growth at 10 µM (SK-MEL-28): 125%
- growth at 10 µM (HL-60(TB)): 50.3%
- growth at 10 µM (HOP-62): 101%
- growth at 10 µM (ACHN): 105%
- growth at 10 µM (SF-268): 125%
- growth at 10 µM (SNB-75): 92.3%
- growth at 10 µM (NCI-H23): 91.1%
- growth at 10 µM (EKVX): 93.9%
- growth at 10 µM (SF-539): 96.2%
- growth at 10 µM (OVCAR-4): 80.6%
- growth at 10 µM (SNB-19): 90.7%
- growth at 10 µM (HOP-92): 84.5%
- growth at 10 µM (OVCAR-5): 97.2%
- growth at 10 µM (MDA-MB-468): 36.5%
- growth at 10 µM (NCI-H460): 107%
- growth at 10 µM (KM12): 104%
- growth at 10 µM (HCT-15): 97.9%
- growth at 10 µM (SF-295): 138%
- growth at 10 µM (TK-10): 136%
- growth at 10 µM (M14): 109%
- growth at 10 µM (RXF 393): 91.2%
- growth at 10 µM (NCI-H226): 97.1%
- growth at 10 µM (HCC 2998): 104%
- growth at 10 µM (SK-MEL-2): 91.6%
- growth at 10 µM (A498): 106%
- growth at 10 µM (CCRF-CEM): 93.9%
- growth at 10 µM (SW-620): 146%
